Experimental data published in ChEMBL document CHEMBL1137349, “Selective angiotensin II AT2 receptor agonists: arylbenzylimidazole structure-activity relationships” (J Med Chem, 2006).
Active and inactive are the calls of the source. The rule behind the calls is not given here.

Key:
[1] = tested on: NG108-15; assay: Induction of neurite growth in NG108-15 cells relative to control; format: functional, cell-based
Outline: (§1)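 NG108-15 cells, which express only AT2, were plated at 4 × 10⁴ cells per 35 mm dish and grown 3 days with or without 0.1 µM agonist, with Ang II as reference. Micrographs were taken under phase contrast. Cells with at least one neurite longer than the cell body were scored positive, as a percentage of 50–100 total cells.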

[2] = target: Type-1 angiotensin II receptor (Rattus norvegicus) (UniProt P25095); assay: Displacement of [125I]Ang2 from AT1 receptor in rat liver membrane
[3] = tested on: NG108-15; assay: Induction of NG108-15 cell death at 1 uM; format: functional, cell-based
Outline: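 NG108-15 neuroblastoma × glioma hybrid cells plated at 4 × 10⁴ cells per 35 mm dish and cultured 3 days with test agent across 1 pM to 1 µM. Cells were then examined by phase contrast microscopy and micrographs taken to assess cell death.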

[4] = tested on: NG108-15; assay: Induction of neurite growth in NG108-15 cells at 0.1 uM after 3 days in presence of PD-123319; format: functional, cell-based
Outline: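 Here the 0.1 µM agonist was co-incubated with 1 µM of the AT2 antagonist PD 123,319 for 3 days. NG108-15 cells were plated at 4 × 10⁴ per 35 mm dish. The percentage of cells bearing a neurite longer than the cell body was counted from phase-contrast micrographs of 50–100 cells.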

[5] = tested on: NG108-15; assay: Induction of neurite growth in NG108-15 cells at 0.1 uM after 3 days; format: functional, cell-based; outline: as §1

Row | SMILES | Ki [2] | other results
1 | Cc1cc(Cn2cnc3c2C[C@@H](C(=O)O)N(C(=O)C(c2ccccc2)c2ccccc2)C3)ccc1N(C)C |  | Activity [1]: inactive
2 | CCCCOC(=O)NS(=O)(=O)c1sc(CCC)cc1-c1ccc(Cn2ccnc2)cc1 |  | Activity [3]: Active; Activity [4]: inactive; Activity [5]: Active
3 | CCCCOC(=O)NS(=O)(=O)c1ccc(CCCC)cc1-c1ccc(Cn2ccnc2)cc1 | > 10 µM | 
4 | CCCCOC(=O)NS(=O)(=O)c1ccc(OCCCC)cc1-c1ccc(Cn2ccnc2)cc1 |  | Activity [3]: Active; Activity [4]: inactive; Activity [5]: Active
5 | CCCCOC(=O)NS(=O)(=O)c1sc(CCCC)cc1-c1ccc(Cn2ccnc2)cc1 | > 10 µM | 
6 | CC(C)Cc1cc(-c2ccc(Cn3ccnc3)cc2)c(S(=O)(=O)NC(=O)OC(C)C)s1 | > 10 µM | 
7 | CCCCc1ccc(S(=O)(=O)NC(=O)OCC)c(-c2ccc(Cn3ccnc3)cc2)c1 | > 10 µM | 

Second part, led by results:

Row | Ki [2] | SMILES | other results
8 | > 10 µM | CCCCOC(=O)NS(=O)(=O)c1ccc(OC(C)C)cc1-c1ccc(Cn2ccnc2)cc1 | 
9 | > 10 µM | CC(C)Cc1cc(-c2ccc(Cn3ccnc3)cc2)c(S(=O)(=O)NC(=O)OC(C)(C)C)s1 | 
10 | > 10 µM | CCCCN(C)C(=O)NS(=O)(=O)c1sc(CC(C)C)cc1-c1ccc(Cn2ccnc2)cc1 | 
11 | > 10 µM | CCCCS(=O)(=O)NS(=O)(=O)c1sc(CC(C)C)cc1-c1ccc(Cn2ccnc2)cc1 | 
12 | > 10 µM | CCCCS(=O)(=O)NC(=O)c1sc(CC(C)C)cc1-c1ccc(Cn2ccnc2)cc1 | 
13 | > 10 µM | COCCOC(=O)NS(=O)(=O)c1sc(CC(C)C)cc1-c1ccc(Cn2ccnc2)cc1 | 
